From PubChem
The list is not random: actives were taken first. Their share in the collection is about 2.3%.
OXTR potentiate: potentiators of human oxytocin receptor. P30559. CHO-OTR cells, Fluo-8 calcium fluorescence, potentiator mode; 0% = oxytocin EC15, 100% = EC100. activation, % at 3 µM. actives 0.061% (n = 320,000);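 active = activation above that plate's cutoff, the mean activation of tested compounds plus 3 SD, cut at about 6.6% in these data, passing the limit was not always enough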;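 also: 100% uses oxytocin at 75 nM as the full agonist control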
Target sequence (P30559 whole entry, looked up): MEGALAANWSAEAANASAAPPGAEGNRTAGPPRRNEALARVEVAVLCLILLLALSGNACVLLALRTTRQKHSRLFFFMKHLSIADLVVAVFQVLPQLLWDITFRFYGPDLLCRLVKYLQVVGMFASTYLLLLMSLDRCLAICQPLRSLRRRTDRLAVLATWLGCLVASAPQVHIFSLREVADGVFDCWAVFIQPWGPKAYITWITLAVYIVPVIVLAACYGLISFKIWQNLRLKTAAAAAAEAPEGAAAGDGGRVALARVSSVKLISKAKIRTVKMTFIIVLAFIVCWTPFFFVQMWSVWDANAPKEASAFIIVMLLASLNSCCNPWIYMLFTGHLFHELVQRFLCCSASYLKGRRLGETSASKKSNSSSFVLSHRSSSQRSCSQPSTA
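Assay system: CHO cell line stably expressing human OTR. Reagent: EC15 oxytocin agonist. Dosing: single dose, 3.0 µM nominal final compound concentration. Timing: compound 6 min at room temperature before oxytocin, 100 s read. Signal: kinetic Fluo-8 calcium fluorescence. Controls: oxytocin EC15 low and EC100 high.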
V1aR counter: activates human V1a receptor in oxytocin agonist counter-screen; CHO-V1R cells, Fluo-8 calcium fluorescence, agonist mode; 0% DMSO, 100% 3 nM vasopressin; activation, % at 3 µM; actives 0.25% (n = 320,000); AID 2797;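 active = activation above the mean activation of all tested compounds plus 3 SD, per screening run, cut at about 20% in these data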;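 also: signal is peak over basal fluorescence ratio across a 100 second FLIPR read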
OXTR ag: activates the human oxytocin receptor; CHO-OTR cells, Fluo-8 calcium fluorescence; normalized: DMSO 0%, oxytocin 100%; activation, % at 3 µM; actives 0.32% (n = 320,000); AID 2435;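 active = activation above the mean of all tested compounds plus 3 SD, cutoff set per screening run, cut at about 20% in these data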;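 also: peak over basal fluorescence ratio from a 100 s FLIPR kinetic read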
TAAR1 antag: human TAAR1 antagonism. Q96RJ0. CHO RD-HGA16 TAAR1, Fluo-8 calcium fluorescence, antagonist. inhibition, % at 3 µM. actives 1.5% (n = 360,000). AID 624466;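 active = inhibition above a per-plate cutoff, the mean inhibition of test compounds on that plate plus 3 SD, cut at about 49% in these data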;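 also: 0% = DMSO plus EC80 beta-PEA response and 100% = DMSO alone without agonist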
Target sequence (Q96RJ0 whole entry, looked up): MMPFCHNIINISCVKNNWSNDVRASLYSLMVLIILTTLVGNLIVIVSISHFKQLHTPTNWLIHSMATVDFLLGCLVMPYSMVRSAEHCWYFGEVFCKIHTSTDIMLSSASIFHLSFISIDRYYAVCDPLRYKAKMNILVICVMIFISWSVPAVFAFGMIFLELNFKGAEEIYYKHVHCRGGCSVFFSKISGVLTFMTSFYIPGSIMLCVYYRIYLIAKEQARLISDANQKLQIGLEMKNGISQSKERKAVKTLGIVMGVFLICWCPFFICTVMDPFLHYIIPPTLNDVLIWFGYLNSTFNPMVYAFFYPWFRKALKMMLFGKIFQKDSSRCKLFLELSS
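Material: RD-HGA16 CHO cells with stable hTAAR1 and Gα16; Dosing: single nominal final test compound concentration of 3 µM; Schedule: seeding 17-24 h prior, 75-min 37 °C, 30-min RT dye loading; Detection: kinetic Fluo-8 calcium fluorescence measurement; Measure: % inhibition from peak post-agonist over basal fluorescence ratio; Benchmarks: vehicle and agonist controls.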
TAAR1 ag: human TAAR1 agonism | activation, % at 3 µM | actives 0.99% (n = 360,000) | Q96RJ0 | CHO RD-HGA16 TAAR1, Fluo-8 calcium fluorescence; vehicle wells 0%, saturating PEA agonist 100%;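 active = activation above the mean activation of all test compounds in the run plus 3 SD, cut at about 38% in these data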
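test system = CHO RD-HGA16 cells carrying human TAAR1 plus Gα16 | schedule = 17-24 h seeding, 75 min 37 °C dye, 30 min RT | compound dosing = 3 µM single concentration | control set = DMSO and PEA EC100 | replicates = n 1 | signal = Fluo-8 fluorescence, 5 s baseline then 140 s kinetic read | measure = percent activation vs PEA EC100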
TAAR1 ag confirm: confirmation of human TAAR1 agonists; activation, % at 3 µM; AID 651783; actives 82% (n = 2,400); CHO RD-HGA16 TAAR1, Fluo-8 calcium fluorescence; scaled: DMSO 0%, maximal phenethylamine 100%; shares compounds with TAAR1 ag;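 active = activation above a cutoff set at the run's mean compound activation plus 3 SD, cut at about 39% in these data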
Ga16 nonsel ag: nonselective agonism, TAAR1 counter-screen | shares compounds with TAAR1 ag | CHO-Ga16 parental, Fluo-8 calcium fluorescence; normalized to maximal ATP response, DMSO zero | activation, % at 3 µM | actives 50% (n = 2,400) | AID 651787;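 active = activation above the run cutoff, the mean activation over all tested wells plus 3 SD, cut at about 12% in these data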;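 also: 0% = DMSO wells and 100% = maximal ATP response on the peak over basal ratio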
TAAR1 desensitize: counter-screen for human TAAR1 agonists: agonists that desensitize TAAR1 | shares compounds with TAAR1 ag | CHO RD-HGA16 hTAAR1, Fluo-8 calcium, beta-PEA response inhibition | inhibition, % at 3 µM | actives 46% (n = 2,400) | AID 651951;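 active = inhibition above the run cutoff, the mean inhibition of all test compounds plus 3 SD, cut at about 49% in these data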;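 also: beta-PEA stimulus applied at its EC80; loss of beta-PEA calcium signal after compound pretreatment read as receptor desensitization; 0% = DMSO with beta-PEA at EC80 and 100% = DMSO alone without agonist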
Ga16 antag count: counter-screen for TAAR1 agonists: nonselective Ga16 antagonists | shares compounds with TAAR1 ag | CHO-Ga16 ATP-induced calcium, Fluo-8 fluorescence | inhibition, % at 3 µM | actives 39% (n = 2,400) | AID 651952;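 active = inhibition above the plate's mean compound inhibition plus 3 SD, computed per plate, cut at about 22% in these data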;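 also: 0% = EC80 ATP with DMSO and 100% = DMSO wells without ATP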
Numbers without * were called inactive; / = not tested or not shown.

SMILES	OXTR potentiate	V1aR counter	OXTR ag	TAAR1 antag	TAAR1 ag	TAAR1 ag confirm	Ga16 nonsel ag	TAAR1 desensitize	Ga16 antag count
CN(C)CCCN(C(=O)c1ccc(S(=O)(=O)N2CCCCCC2)cc1)c1nc2ccc(F)cc2s1	-4	12	6	16	67*	68*	30*	38	20
CCc1ccc(OCC(=O)NNC(=S)NC(=O)C2CCCCC2)c(Br)c1	-2	2	-1	43	80*	78*	47*	62*	45*
C[C@H]1[C@H](c2ccccc2)Oc2cccc(NCCc3ccccc3)c2S(=O)(=O)N1Cc1cccc(F)c1	/	/	/	7	61*	41*	4	2	3
O=C(CCS(=O)(=O)c1ccc2c(c1)NC(=O)CO2)NCCc1ccccc1	-3	0	0	27	66*	62*	-1	5	-1
CCc1ccccc1NC(=S)N(CCCN(C)C)Cc1cc2cc3c(cc2[nH]c1=O)OCO3	-3	0	2	7	7	/	/	/	/
Cc1ccc(-c2cc(-c3ccc(C)o3)nc(N)c2C#N)cc1	-1	1	-1	7	4	/	/	/	/
CC1CCCCN1S(=O)(=O)c1ccc(C(=O)N(CCCN(C)C)c2nc3ccc(Br)cc3s2)cc1 (centres undefined)	-8	10	17	46	51*	69*	52*	57*	56*
N=c1c2c(-c3ccccc3)c(-c3ccccc3)n(Cc3ccco3)c2ncn1Cc1ccco1	-30	36*	36*	46	86*	91*	54*	75*	37*
Cc1ccc(C)[n+](CC(=O)N2CCCCC2)c1	/	/	/	-7	7	/	/	/	/
CCOC(=O)[C@]12CCCC=C1N(CCC1=CCCCC1)C(=O)[C@H](CC(=O)NCCc1ccccc1OC)C2	/	/	/	38	58*	75*	0	60*	9
Cc1ccc(-n2cccc2/C=C2/C(=N)N3C(=NC2=O)SN=C3S(C)(=O)=O)cc1	-5	-1	-1	26	6	/	/	/	/
Cc1ccc(N2CN(CCc3ccccc3)CNC2=S)cc1	-6	-1	0	60*	73*	90*	0	81*	8
FC(F)Oc1ccccc1NC(=S)NCCc1ccccc1	-5	0	-3	-14	51*	77*	5	35	5
CCOC(=O)[C@H](O)[C@@H](O)c1cccc([C@H](O)[C@@H](O)C(=O)OCC)c1	-2	0	0	-2	6	/	/	/	/
COCCNc1nc(NC(C)C)nc2ccsc12	/	/	/	-13	16	/	/	/	/
COc1ccc(CCNC(=O)C(=O)NCC2OCCN2S(=O)(=O)c2ccc3c(c2)OCCO3)cc1OC (centres undefined)	-5	3	2	4	6	/	/	/	/
COc1cc(C(=O)NNC(=O)c2cc(S(=O)(=O)N(C)C)ccc2N2CCCC2)cc(OC)c1OC	-1	0	0	-25	5	/	/	/	/
CC(CCc1ccccc1)NCC#N (centres undefined)	-3	2	1	-15	53*	51*	0	8	6
NC(=O)c1nc(-c2cccs2)nc2c1[nH]c(=O)n2-c1ccc(F)cc1	-4	0	0	-12	0	/	/	/	/
N=c1c2c(-c3ccccc3)c(-c3ccccc3)n(Cc3ccccc3)c2ncn1CCCn1ccnc1	-10	2	-1	-19	61*	49*	15*	10	13
CCCc1nnc(NC(=O)Cn2c(=O)oc3cc(Br)ccc32)s1	-13	32*	34*	63*	121*	106*	73*	75*	45*
CCN(Cc1ccccc1)S(=O)(=O)c1ccc(C(=O)Nc2nnc(-c3ccccc3OC)o2)cc1	-5	-1	-2	23	43*	19	28*	39	33*
CC(C)c1[nH]nc2c1C(c1ccccc1)NC2=O (centres undefined)	/	/	/	-4	3	/	/	/	/
COCCNc1nc(NCc2ccccc2)nc2ccsc12	/	/	/	104*	153*	123*	103*	107*	102*
CCCCCN(C(=O)Cc1c(C)n(CCCCC)c2ccccc12)c1ccc(Oc2cccnc2)c(C)c1	/	/	/	0	0	/	/	/	/
SMILES	OXTR potentiate	V1aR counter	OXTR ag	TAAR1 antag	TAAR1 ag	TAAR1 ag confirm	Ga16 nonsel ag	TAAR1 desensitize	Ga16 antag count
O=C1CCN2C=Nc3cccc4ccc1c2c34	-14	29*	38*	32	109*	31	36*	25	20
Cc1ccc(Cn2nnc(C(=O)Nc3cccc(C)c3C)c2N)cc1	-10	38*	38*	81*	118*	123*	85*	87*	59*
CCc1ccc(NC(=O)c2onc(C)c2Cl)cc1	4	19	-1	-23	0	/	/	/	/
O=C(N/N=C/c1ccncc1)c1cccc(S(=O)(=O)Nc2ccc(Cl)cc2)c1	-6	-1	-1	-12	4	/	/	/	/
O=C(Cc1ccccc1)NC(=S)Nc1cccc(C(F)(F)F)c1	-11	12	8	43	55*	33	15*	38	18
NC(N)=N/N=C/c1ccc(Cl)cc1Cl	-18	15	15	2	17	/	/	/	/
CC1(c2ccc(OC(F)F)cc2)NC(=O)N(CC(=O)Nc2ccc3c(c2)OCO3)C1=O (centres undefined)	-10	45*	39*	51*	110*	107*	73*	87*	62*
O=C(NNC(=S)NC(=O)c1ccc(Br)cc1)c1cccc([N+](=O)[O-])c1	-25	64*	31*	35	135*	105*	88*	40	21
CN(Cc1ccon1)C(=O)CC1C(=O)NCCN1Cc1ccc(Cl)c(F)c1 (centres undefined)	-7	1	1	-24	4	/	/	/	/
COc1ccc(NC(=O)CN(C)CC(=O)Nc2ccc3c(c2)CCC3)cc1	-8	2	-2	11	14	/	/	/	/
CC(NC(=S)NNS(=O)(=O)c1cccc([N+](=O)[O-])c1)c1ccccc1 (centres undefined)	-2	0	1	-16	2	/	/	/	/
COc1ccc(C2=NN(CN3C(=O)C(=O)c4ccccc43)C(c3cccc([N+](=O)[O-])c3)C2)cc1 (centres undefined)	6	-1	-1	0	-1	/	/	/	/
